# High-throughput results deposited in PubChem by several laboratories.
# Hits are enriched below; roughly 1.4% of the tested compounds scored in any of these assays.
# FXIIa inh 1536: factor XIIa (human) inhibition | P00748 | purified FXIIa, Boc-QGR-AMC fluorogenic substrate, 2 h | inhibition, % at 5 µM | 0.3% of 220,000 active | AID 800; in the data active = inhibition above about 40%
# Target sequence (P00748 20-372 limits assumed): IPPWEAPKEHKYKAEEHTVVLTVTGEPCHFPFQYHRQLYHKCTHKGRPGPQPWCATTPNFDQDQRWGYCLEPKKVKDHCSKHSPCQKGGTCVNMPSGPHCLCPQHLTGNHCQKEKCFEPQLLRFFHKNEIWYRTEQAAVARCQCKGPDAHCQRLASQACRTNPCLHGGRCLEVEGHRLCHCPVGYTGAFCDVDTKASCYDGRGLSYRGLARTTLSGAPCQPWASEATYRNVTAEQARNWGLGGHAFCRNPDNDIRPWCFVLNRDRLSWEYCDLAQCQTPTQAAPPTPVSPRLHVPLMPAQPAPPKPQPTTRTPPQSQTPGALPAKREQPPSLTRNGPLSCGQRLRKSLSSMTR
# Target sequence (P00748 373-615 limits assumed): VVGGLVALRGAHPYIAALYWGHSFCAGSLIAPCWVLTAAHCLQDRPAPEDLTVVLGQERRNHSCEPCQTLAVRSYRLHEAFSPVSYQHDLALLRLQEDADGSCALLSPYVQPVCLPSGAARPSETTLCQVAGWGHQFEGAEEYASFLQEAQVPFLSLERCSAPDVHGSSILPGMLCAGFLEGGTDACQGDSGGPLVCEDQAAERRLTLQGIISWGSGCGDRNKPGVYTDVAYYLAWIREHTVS
# FXIa inh 1536: inhibitors of human coagulation factor XIa | P03951 | purified FXIa, Boc-Glu-Ala-Arg-AMC fluorogenic substrate | inhibition, % at 5 µM | 0.14% of 220,000 active;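 active = inhibition of at least 40%; inactive = inhibition below 40%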;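 note: fluorescence of freed AMC excited at 355 nm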
# hK5 inh: blocks human kallikrein 5 protease activity; Q9Y337; recombinant hK5, fluorogenic AMC substrate cleavage; inhibition, % at 5 µM; 0.59% of 210,000 active; AID 873;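 active = inhibition of 40% or more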
# Thrombin inh: inhibitors of human thrombin. inhibition, % at 5 µM. AID 1046. P00734. 0.26% of 220,000 active. alpha-thrombin, Boc-VPR-AMC fluorogenic substrate cleavage;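 active = inhibition at or above 40%; inactive = inhibition below 40%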
#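 Assay system: human alpha-thrombin enzyme. Reagent: Boc-VPR-AMC substrate, 15 µM final. Compound dosing: one concentration per compound, 5 µM, with 0.2% DMSO. Incubation: room-temperature reaction. Technique: AMC fluorescence, 355/460 nm. Measure: % inhibition relative to enzyme controls and enzyme-free blanks.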
# Furin inh: blocks human furin protease activity. AID 463115. purified furin, fluorogenic substrate cleavage. inhibition, % at 20 µM or 30 µM. 0.061% of 220,000 active; in the data active = inhibition above about 25%
# m-calpain inh: inhibitors of pig calpain II; inhibition, % at 16 µM; purified calpain II, fluorogenic peptide substrate, 30 min; 0.37% of 220,000 active; AID 1236;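 active = inhibition above about 50%, limit read from the data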
# A number is an active result; 0 = inactive; - = not tested or not shown.
SMILES,FXIIa inh 1536,FXIa inh 1536,hK5 inh,Thrombin inh,Furin inh,m-calpain inh
C/C(=N\NC(=O)CCC(=O)Nc1ccc(C)c(C)c1)c1cccs1,0,0,0,0,0,0
O=C(Nc1scc(-c2ccccc2)c1C(=O)O)c1ccco1,0,0,59,50,0,0
N/C(=N\OC(=O)c1cccc(Cn2cc(C(F)(F)F)ccc2=O)c1)c1ccccc1,0,0,0,0,0,0
CCOc1ccc2[nH]c(=O)c(C(c3nnnn3C3CCCCC3)N3CCN(CC)CC3)cc2c1 (stereo not given),0,0,0,0,0,0
CCn1c(NCc2ccc3c(c2)OCO3)nc2ccccc21,0,0,53,0,0,0
O=C(Nc1nc(-c2ccc3c(c2)OCCO3)cs1)C1CCCC1,0,0,0,0,0,0
CCCCN(C)CCNC(=O)c1ccc(Cn2c(=S)[nH]c3ccc(Br)cc3c2=O)cc1,0,0,0,0,0,0
O=C(NCc1ccc(F)cc1)c1noc2c1CCCC2,0,0,0,0,0,0
CCOC(=O)c1[nH]c(C)c(C(=O)Nc2ccc(C)cc2C)c1C,0,0,79.7,0,0,0
Cn1c(-c2ccccc2)cnc1SCC(N)=O,59,0,0,0,0,0
Cc1cc(NC(=O)CCN2C(=O)/C(=C/c3ccccc3F)SC2=S)no1,95,0,0,0,0,0
COc1ccc(Cn2cccc(NC(=O)Nc3ccc(F)cc3)c2=O)cc1,0,0,0,0,0,0
Cn1c(NCc2ccco2)nc2c1c(=O)n(Cc1ccc(Cl)c(Cl)c1)c(=O)n2C,0,0,0,0,0,86
CC(C)CCNC(=O)C12CN(Cc3ccccc3)CC1C(c1ccc([N+](=O)[O-])cc1)=NO2 (stereo not given),0,0,0,0,0,57.7
CC(C)N(CCCNC(=O)CC1Oc2ccccc2NC1=O)Cc1ccccc1 (stereo not given),0,0,55,0,0,0
COc1cc(NS(=O)(=O)c2ccc(NC(=S)NC(=O)c3sc4ccccc4c3Cl)cc2)nc(OC)n1,0,0,0,0,0,58
Cc1nn(-c2ccccc2)c(N)c1C(O)(CC(=O)C(F)(F)F)C(F)(F)F (stereo not given),0,0,0,0,0,0
CCOC(=O)c1ccc(NC(=O)c2ccc3c(c2)OCO3)cc1,0,0,0,0,0,0
Cc1cc(C)cc(NC(=O)c2ccc([N+](=O)[O-])o2)c1,0,69.6,0,0,0,0
Cc1ccc2cc(CCNC(=O)C(C)C)c(=O)[nH]c2c1C,0,0,0,0,0,0
CCOC(=O)c1sc(NC(=O)CSC(=S)N2CCN(C)CC2)nc1C,0,44,0,0,0,0
Cc1nn(Cc2ccc(Br)cc2)c(C)c1NC(=O)c1nn(C)cc1Cl,0,0,0,0,0,0
COc1ccc(CCN2C(=NC(=O)CC(C)C)SC3CS(=O)(=O)CC32)cc1OC (stereo not given),0,0,0,0,0,0
COc1ccc(N2CC(C(=O)Nc3ncccc3C)CC2=O)cc1 (stereo not given),0,0,62.5,0,0,0
COC(=O)c1ccc(C2c3c(oc4ccc(Cl)cc4c3=O)C(=O)N2CCN2CCOCC2)cc1 (stereo not given),0,0,0,0,0,0
SMILES,FXIIa inh 1536,FXIa inh 1536,hK5 inh,Thrombin inh,Furin inh,m-calpain inh
O=C(/C=C/c1ccc([N+](=O)[O-])cc1)NCCSc1ccccc1,0,0,0,0,0,56.6
COc1ccc(S(=O)(=O)NC(CCSC)C(=O)NC2CCCCC2)cc1 (stereo not given),0,0,41,0,0,0
Cc1oc(C(C)(C)C)cc1C(=O)Nc1ccc2c(c1)OCCO2,0,0,40,0,0,0
Cc1cc(SCC(=O)c2cccs2)nc2c(C)cccc12,0,0,0,0,0,0
O=C(CCC1CCCN(c2ncccn2)C1)N1CCN(c2ccccn2)CC1 (stereo not given),0,0,0,0,0,0
Cc1nn(C)c(C)c1/C=C(/C(=O)C(C)C)n1cncn1,0,42,40,0,0,0
FC(F)(F)c1cnc(COc2cc(Cl)cc(Cl)c2)c(Cl)c1,0,0,0,0,0,0
O=S(=O)(c1ccc(Br)s1)N1CCNCC1,0,0,0,0,0,0
CSc1ccc(NC(=O)Nc2cccn(Cc3ccccc3)c2=O)cc1,0,0,66,0,0,0
NC(=O)c1c(N)sc2c1CCCCC2,0,0,0,0,0,0
Cn1cccc1CC(=O)NNC(=S)NC(=O)c1ccc(F)cc1,0,0,0,0,0,0
CCCOc1cccc(OCCSc2nc(C)cc(=O)[nH]2)c1,0,0,0,0,0,0
Cc1cc(OCC(O)CNC(C)(C)C)ccc1Cl (stereo not given),0,0,0,0,0,0
O=c1c2c3c(sc2n(CCN2CCOCC2)c(=O)n1Cc1ccco1)CCCCC3,0,0,0,0,0,0
O=C(CSc1nc2ccc(Nc3nc(N4CCCC4)nc(N4CCCC4)n3)cc2s1)NCc1ccco1,0,0,0,0,0,0
CC(C)(C)[C@H]1C=C(C(N)=O)O[C@@H](OCc2ccc(CO)cc2)C1,0,0,0,0,0,0
Nc1sc2c(c1C(=O)NC1CCS(=O)(=O)C1)CCC2 (stereo not given),0,0,45,0,0,0
Cn1c(SCC(=O)NNC(=O)Cc2ccccc2)nc2ccccc2c1=O,0,0,0,0,0,0
CC(C)CCN(C)C1CCN(S(=O)(=O)c2cccc(C(F)(F)F)c2)CC1,0,0,52.5,0,0,0
CCOc1ccc(C(=O)NC(=S)N(Cc2ccccc2)Cc2ccccc2)cc1,0,0,0,0,0,0
Cc1ccc(NC(=S)N2CCC(N(C)CC3CCCO3)CC2)cc1 (stereo not given),0,0,0,0,0,0
O=C(Nc1cccc2ccccc12)/C(Cl)=C/c1ccccc1,0,0,0,0,0,58
COCCNC(=O)NC(=O)CN1CCCc2ccccc21,0,0,0,0,0,65
CC(CC(=O)O)CC(=O)Nc1cc(C(F)(F)F)cc(C(F)(F)F)c1 (stereo not given),0,0,50,0,0,0
O=C(O)C1CCN(c2ccc(Cl)nn2)CC1,0,0,0,55,0,0
SMILES,FXIIa inh 1536,FXIa inh 1536,hK5 inh,Thrombin inh,Furin inh,m-calpain inh
COc1ccc(Nc2c(-c3ccc(OC)cc3)nc3cnccn23)cc1,0,0,0,0,0,0
Cc1cc(C(=O)Nc2sc3c(c2C#N)CCCCC3)cs1,0,0,0,0,0,0
CSc1nc(SCC(=O)NCc2ccco2)c2c3c(sc2n1)COC(C)(C)C3,0,0,0,0,0,0
CC1Cc2ccccc2N1C(=O)C1CCCN(S(=O)(=O)c2cccc3nsnc23)C1 (stereo not given),0,0,0,0,0,55
CC(=O)c1ccc(NC(=O)c2noc(C(C)C)c2[N+](=O)[O-])cc1,0,0,-,0,0,94.6
CC(C)C(OC(=O)c1cccs1)C(=O)NCc1ccc2c(c1)OCO2 (stereo not given),56.8,0,0,0,0,0
Cc1cccc(NC(=O)CSCc2c(C)noc2C)c1C,56,0,0,0,0,0
